Laboratory results: ChEMBL document CHEMBL2331248, “Synthesis and biological evaluation of novel 2,4-disubstituted quinazoline analogues as GPR119 agonists” (Bioorg Med Chem, 2013)
The source made the active and inactive calls. No cut-off for these calls is given here.

Key:
Format in all cases: functional, cell-based
[1] = target: T1, Glucose-dependent insulinotropic receptor (Homo sapiens) (UniProt Q8TDV5); assay: Agonist activity at human GPR119 expressed in HEK293 cells assessed as cAMP accumulation after 60 mins relative to OEA
T1 sequence (whole entry): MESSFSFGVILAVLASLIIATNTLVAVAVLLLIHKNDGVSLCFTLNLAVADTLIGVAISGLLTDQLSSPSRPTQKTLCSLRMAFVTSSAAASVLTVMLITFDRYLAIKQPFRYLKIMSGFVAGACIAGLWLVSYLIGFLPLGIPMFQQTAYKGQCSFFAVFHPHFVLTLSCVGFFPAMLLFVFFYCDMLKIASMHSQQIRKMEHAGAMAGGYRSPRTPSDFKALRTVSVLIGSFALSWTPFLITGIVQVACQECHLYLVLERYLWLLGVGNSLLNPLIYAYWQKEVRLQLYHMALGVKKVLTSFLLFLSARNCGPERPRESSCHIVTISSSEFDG
Summary of the method: (§1)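 HEK293 cells (4x10³/well) seeded, after 24h transiently transfected with human GPR119 expression plasmid via Lipofectamine/Plus; 24h later exposed to compounds in KRBH with 0.1% BSA and 500 μM IBMX, 60 min, 37 C. Lysed 10 min at room temperature (50 mM phosphate, 1 M KF, 1.25% Triton X-100, pH 7.0); cAMP read by HTRF. EC50 taken as concentration giving 50% of OEA cAMP stimulation; %max relative to OEA maximal effect.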

[2] = target: T2, Glucose-dependent insulinotropic receptor (Homo sapiens, UniProt Q8TDV5); assay: Agonist activity at human GPR119 expressed in HEK293 cells assessed as cAMP accumulation after 60 mins; summary of the method: as §1
T2 sequence (Q8TDV5 whole entry): T1 sequence (whole entry)

[3] = target: T1, Glucose-dependent insulinotropic receptor (Homo sapiens); assay: Agonist activity at human GPR119 expressed in HEK293 cells assessed as cAMP accumulation at 10 uM after 60 mins relative to OEA; summary of the method: as §1
[4] = target: T1, Glucose-dependent insulinotropic receptor (Homo sapiens); assay: Agonist activity at human GPR119 expressed in HEK293 cells assessed as cAMP accumulation at 10 uM after 60 mins

Row | Compound | Emax [1] [%] | EC50 [2] [µM] | Emax [3] | Activity [4]
1 | COc1cc2nc(OCC3CCN(C(=O)OC(C)(C)C)CC3)nc(Nc3ccc(S(C)(=O)=O)cc3)c2cc1OC | – | – | inactive | inactive
2 | COc1cc2nc(Nc3ccc(S(C)(=O)=O)cc3)nc(OCC3CCN(C(=O)OC(C)(C)C)CC3)c2cc1OC | 17.4 | > 10 | – | –
3 | COc1cc2nc(Nc3ccc(S(C)(=O)=O)cc3)nc(N3CCC4CCC(C3)N4Cc3ccccc3)c2cc1OC (racemic) | 32.8 | > 10 | – | –
4 | COc1cc2nc(Nc3ccc(S(C)(=O)=O)cc3)nc(NCC3CC4CCC(C3)N4C(=O)OC(C)(C)C)c2cc1OC (centres undefined) | 15.1 | > 10 | – | –
5 | COc1cc2nc(Nc3ccc(S(C)(=O)=O)cc3)nc(OC3CCN(C(=O)OC(C)(C)C)CC3)c2cc1OC | 20.6 | > 10 | – | –
6 | COc1cc2nc(OCC3CCN(C(=O)OC(C)(C)C)CC3)nc(Nc3ccc(S(C)(=O)=O)cc3F)c2cc1OC | 33.2 | > 10 | – | –
7 | COc1cc2nc(Nc3ccc(S(C)(=O)=O)cc3)nc(N3CCC4CCC(C3)N4C(=O)OC(C)(C)C)c2cc1OC (racemic) | 37.5 | > 10 | – | –
8 | COc1cc2nc(N3CCC4CCC(C3)N4Cc3ccccc3)nc(Nc3ccc(S(C)(=O)=O)cc3F)c2cc1OC (racemic) | 44.3 | > 10 | – | –

Other lines, results leading:

Row | Emax [1] [%] | EC50 [2] [µM] | Emax [3] | Activity [4] | Compound
9 | 21.3 | > 10 | – | – | COc1cc2nc(Nc3ccc(S(C)(=O)=O)cc3F)nc(OCC3CCN(C(=O)OC(C)(C)C)CC3)c2cc1OC
10 | 19.6 | > 10 | – | – | COc1cc2nc(OC3CCN(C(=O)OC(C)(C)C)CC3)nc(Nc3ccc(S(C)(=O)=O)cc3F)c2cc1OC
11 | 56.9 | 1 | – | – | COc1cc2nc(N3CCC4CCC(C3)N4C(=O)OC(C)(C)C)nc(Nc3ccc(S(C)(=O)=O)cc3F)c2cc1OC (racemic)
12 | 23.4 | > 10 | – | – | COc1cc2nc(N3CCC4CCC(C3)N4Cc3ccccc3)nc(Nc3ccc(S(C)(=O)=O)cc3)c2cc1OC (racemic)
13 | 17 | > 10 | – | – | COc1cc2nc(Nc3ccc(S(C)(=O)=O)cc3)nc(NC3CC4CCC(C3)N4C(=O)OC(C)(C)C)c2cc1OC (centres undefined)
14 | 32.7 | > 10 | – | – | COc1cc2nc(N3CCC4CCC(C3)N4C(=O)OC(C)(C)C)nc(Nc3ccc(S(C)(=O)=O)cc3)c2cc1OC (racemic)
15 | 17.9 | > 10 | – | – | COc1cc2nc(OC3CCN(C(=O)OC(C)(C)C)CC3)nc(Nc3ccc(S(C)(=O)=O)cc3)c2cc1OC
16 | 19.7 | > 10 | – | – | COc1cc2nc(Nc3ccc(S(C)(=O)=O)cc3F)nc(OC3CCN(C(=O)OC(C)(C)C)CC3)c2cc1OC
17 | – | 2.2 | – | – | CCCCCCCC/C=C\CCCCCCCC(=O)NCCO [OLEOYLETHANOLAMIDE]
18 | 19.9 | > 10 | – | – | COc1cc2nc(NCC3CC4CCC(C3)N4C(=O)OC(C)(C)C)nc(Nc3ccc(S(C)(=O)=O)cc3)c2cc1OC (centres undefined)
19 | 53.7 | 1 | – | – | COc1cc2nc(NCC3CC4CCC(C3)N4C(=O)OC(C)(C)C)nc(Nc3ccc(S(C)(=O)=O)cc3F)c2cc1OC (centres undefined)
20 | 46.2 | 1 | – | – | COc1cc2nc(NC3CC4CCC(C3)N4C(=O)OC(C)(C)C)nc(Nc3ccc(S(C)(=O)=O)cc3F)c2cc1OC (centres undefined)
